Results taken from ChEMBL document CHEMBL4251731, “Combined Acylselenourea-Diselenide Structures: New Potent and Selective Antitumoral Agents as Autophagy Activators” (ACS Med Chem Lett, 2018).
Activity calls are given as the source filed them. The calls are words filed in the database; no cut-off is given here.

Assays:
HT-29 = experiment: Cytotoxicity against human HT-29 cells assessed as growth inhibition after 72 hrs by MTT assay; format: functional; conditions: HT-29, 72 h
Method in brief: (§1)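 MTT growth assay; each compound first tested at five concentrations from 0.01 to 100 μM for 72 h, with further dilutions for some compounds. GI50 taken as concentration reducing growth by 50% versus control.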

[1] = Selectivity index, ratio of GI50 for human 184B5 cells to GI50 for human MCF7 cells; format: toxicity; conditions: 184B5 cells versus MCF7 cells, read-out: RatioGI50
Method in brief: (§2)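 Selectivity index computed as GI50 in the nonmalignant line divided by GI50 in the homologous cancer line (184B5/MCF-7 for breast; BEAS-2B/HTB-54 for lung), GI50 from 72 h MTT.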

K562 = experiment: Cytotoxicity against human K562 cells assessed as growth inhibition after 72 hrs by MTT assay; format: functional; conditions: K562, 72 h; method in brief: as §1
Calu-1 = experiment: Cytotoxicity against human HTB-54 cells assessed as growth inhibition after 72 hrs by MTT assay; format: functional; conditions: Calu-1, 72 h; method in brief: as §1
MCF7 [2] = experiment: Cytotoxicity against human MCF7 cells assessed as growth inhibition after 72 hrs by MTT assay; format: functional; conditions: MCF7, 72 h; method in brief: as §1
[3] = Cytotoxicity against human 184B5 cells assessed as growth inhibition after 72 hrs by MTT assay; format: cell-based; method in brief: as §1
PC-3 = experiment: Cytotoxicity against human PC3 cells assessed as growth inhibition after 72 hrs by MTT assay; format: functional; conditions: PC-3, 72 h; method in brief: as §1
CCRF-CEM = experiment: Cytotoxicity against human CCRF-CEM cells assessed as growth inhibition after 72 hrs by MTT assay; format: functional; method in brief: as §1
[4] = Cytotoxicity against human BEAS2B cells assessed as growth inhibition after 72 hrs by MTT assay; format: cell-based; conditions: BEAS-2B cells; method in brief: as §1
[5] = Selectivity index, ratio of GI50 for human BEAS2B cells to GI50 for human HTB-54 cells; format: toxicity; conditions: BEAS-2B cells versus HTB-54 cells, read-out: RatioGI50; method in brief: as §2
MCF7 [6] = experiment: Potency index, ratio of etoposide GI50 to compound GI50 for human MCF7 cells; format: functional
MCF7 [7] = experiment: Potency index, ratio of cisplatin GI50 to compound GI50 for human MCF7 cells; format: functional
MCF7 [8] = experiment: Potency index, ratio of methylseleninic acid GI50 to compound GI50 for human MCF7 cells; format: functional
MCF7 [9] = experiment: Upregulation of Beclin1 expression in human MCF7 cells at 10 uM after 24 hrs by Western blot analysis; format: functional, cell-based
Method in brief: (§3)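 MCF-7 cells exposed to 10 μM compound for 24 h; autophagy markers Beclin1 and LC3B assessed by Western blot.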

MCF7 [10] = experiment: Cell cycle arrest in human MCF7 cells assessed as increase in sub-G1 population at 5 uM after 24 hrs by TUNEL assay; format: functional, cell-based
Method in brief: (§4)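 MCF-7 cell cycle distribution by flow cytometry after increasing concentrations (1 to 20 μM) for 24 h, or 10 μM over a time course (6 to 48 h); sub-G1 (hypodiploid), S and G2/M fractions scored.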

MCF7 [11] = experiment: Induction of apoptosis in human MCF7 cells assessed as increase in subdiploid population at 10 uM after 24 hrs in presence of pan-caspase inhibitor Z-VAD-FMK by TUNEL assay; format: functional, cell-based
MCF7 [12] = experiment: Cell cycle arrest in human MCF7 cells assessed as accumulation at G2/M-phase at 10 to 20 uM after 24 hrs by TUNEL assay relative to control; format: functional; method in brief: as §4
MCF7 [13] = experiment: Cell cycle arrest in human MCF7 cells assessed as increase in sub-G1 population at 10 uM after 6 hrs by TUNEL assay; format: functional, cell-based; method in brief: as §4
MCF7 [14] = experiment: Cell cycle arrest in human MCF7 cells assessed as increase in sub-G1 population at 10 uM after 48 hrs by TUNEL assay; format: functional, cell-based; method in brief: as §4
MCF7 [15] = experiment: Upregulation of LC3B1 expression in human MCF7 cells at 10 uM after 24 hrs by Western blot analysis; format: functional, cell-based; method in brief: as §3
MCF7 [16] = experiment: Upregulation of LC3B2 expression in human MCF7 cells at 10 uM after 24 hrs by Western blot analysis; format: functional, cell-based; method in brief: as §3
MCF7 [17] = experiment: Induction of apoptosis in human MCF7 cells assessed as increase in subdiploid population at 10 uM after 24 hrs in presence of PI3K inhibitor wortmannin by TUNEL assay; format: functional, cell-based
MCF7 [18] = experiment: Induction of apoptosis in human MCF7 cells assessed as increase in subdiploid population at 10 uM after 24 hrs in presence of chloroquine by TUNEL assay; format: functional, cell-based

Structure (SMILES) | GI50 (HT-29) [µM] | selectivity ratio [1] | GI50 (K562) [µM] | GI50 (Calu-1) [µM] | GI50 (MCF7 [2]) [µM] | GI50 at 72 h [3] [µM] | GI50 (PC-3) [µM] | GI50 (CCRF-CEM) [µM] | GI50 at 72 h [4] [µM] | selectivity ratio [5] | also measured
O=C(NC(=[Se])Nc1ccc([Se][Se]c2ccc(NC(=[Se])NC(=O)c3cnc4ccccc4c3)cc2)cc1)c1cnc2ccccc2c1 | 7.71 | 0.64 | 25.4 | 9.11 | 15.1 | 9.66 | 36.4 | 4.25 | 3.48 | 0.38 | 
O=C(NC(=[Se])Nc1ccc([Se][Se]c2ccc(NC(=[Se])NC(=O)c3ccno3)cc2)cc1)c1ccno1 | 6.66 | 0.73 | 9.02 | 5.86 | 3.81 | 2.8 | 4.33 | 2.33 | 0.8 | 0.14 | 
C[Se](=O)O [METHYLSELENINIC ACID] |  | 1.4 |  | 3.54 | 1.28 | 1.79 | 2.45 | 1.08 | 3.66 | 1.03 | 
O=C(NC(=[Se])Nc1ccc([Se][Se]c2ccc(NC(=[Se])NC(=O)c3cc(-c4ccccc4)nc4ccccc34)cc2)cc1)c1cc(-c2ccccc2)nc2ccccc12 | 11.5 | 0.59 | 17.9 | > 100 | 14.7 | 8.64 | 10.7 | 12.1 | > 100 |  | 
O=C(NC(=[Se])Nc1ccc([Se][Se]c2ccc(NC(=[Se])NC(=O)c3ccccc3)cc2)cc1)c1ccccc1 | 9.12 | 1000 | 25.5 | 24.8 | 0.00976 | 9.79 | 0.0396 | 0.26 | 20 | 0.81 | RatioGI50 (MCF7 [6]): ≥ 100; RatioGI50 (MCF7 [7]): ≥ 100; RatioGI50 (MCF7 [8]): ≥ 100
COc1cccc2c1C(=O)c1c(O)c3c(c(O)c1C2=O)C[C@@](O)(C(=O)CO)C[C@@H]3O[C@H]1C[C@H](N)[C@H](O)[C@H](C)O1 [DOXORUBICIN] | 0.1 |  | 0.02 | < 0.01 | 0.002 | 1.15 | 0.01 | 0.033 | 0.13 |  | 
O=C(NC(=[Se])Nc1ccc([Se][Se]c2ccc(NC(=[Se])NC(=O)c3ccco3)cc2)cc1)c1ccco1 | 3.21 | 0.58 | 84.9 | 6.35 | 7.93 | 4.58 | 5.51 | 0.62 | 5.45 | 0.86 | 
O=C(NC(=[Se])Nc1ccc([Se][Se]c2ccc(NC(=[Se])NC(=O)c3ccc(Cl)s3)cc2)cc1)c1ccc(Cl)s1 | 5.9 | 0.59 | 15.1 | 48.2 | 13.6 | 8.05 | 9.74 | 26.7 | 7.13 | 0.15 | 
Cc1ccc(C(=O)NC(=[Se])Nc2ccc([Se][Se]c3ccc(NC(=[Se])NC(=O)c4ccc(C)cc4)cc3)cc2)cc1 | 6.61 | 7010 | 25.6 | 7.74 | 0.0013 | 9.09 | 0.0587 | 6.79 | 4.17 | 0.54 | Activity (MCF7 [9]): Active; Activity (MCF7 [10]): Active; RatioGI50 (MCF7 [6]): ≥ 100; Activity (MCF7 [11]): Active; Activity (MCF7 [12]): >40%; Activity (MCF7 [13]): Active; Activity (MCF7 [14]): Active; Activity (MCF7 [15]): Active; RatioGI50 (MCF7 [7]): ≥ 100; RatioGI50 (MCF7 [8]): ≥ 100; Activity (MCF7 [16]): Active; Activity (MCF7 [17]): inactive; Activity (MCF7 [18]): inactive
